This is an account of results in ChEMBL document CHEMBL2384909, “Development of Novel Alkene Oxindole Derivatives As Orally Efficacious AMP-Activated Protein Kinase Activators” (ACS Med Chem Lett, 2013).

A short description of test [1]: Activation of partially purified rat liver AMPK assessed as 33P-phosphorylation of SAMS peptide.
Test [2] is described as follows: Activation of AMPK in rat primary hepatocytes assessed as inhibition of fatty acid biosynthesis by 14C-acetate incorporation assay. The test is classed as cell-based. The following applies: Hepatocyte.
The subject of a further test is Mus musculus. Nature of the test: Antidiabetic activity in diet-induced obese C57BL/6J mouse assessed as reduction in plasma triglyceride at 150 mg/kg, po qd for 4 weeks (reference value: 0.62 +/- 0.02 mM). The test is classed as functional.
The target in test [3] is AMPK alpha2/beta1/gamma1 (Homo sapiens) (UniProt P54646+P54619+Q9Y478). Nature of the test: Activation of recombinant AMPK alpha2beta1gamma1 (unknown origin) at 20 ug/mL after 2 hrs by scintillation proximity assay relative to AMP. The test is classed as protein-complex assay. For orientation: SPA uses beads or plates that emit light when radiolabelled molecules are held near them.

In the next test the target is AMPK alpha2/beta1/gamma1 (Homo sapiens, UniProt P54619+P54646+Q9Y478). Nature of the test: Activation of recombinant AMPK alpha2beta1gamma1 (unknown origin) after 2 hrs by scintillation proximity assay. The test is classed as protein-complex assay. In a few lines: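 Activation of bacterially expressed AMPK α2β1γ1 was measured by scintillation proximity assay. Efficacy is expressed relative to AMP.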

Test [4] deals with T1, 5'-AMP-activated protein kinase catalytic subunit alpha-1 (Homo sapiens, UniProt Q13131). As to the kind of experiment: Activation of recombinant AMPK alpha1 (1 to 394) (unknown origin) at 20 ug/mL after 2 hrs by scintillation proximity assay relative to PT1.
Target sequence in this assay (Q13131 whole entry, looked up): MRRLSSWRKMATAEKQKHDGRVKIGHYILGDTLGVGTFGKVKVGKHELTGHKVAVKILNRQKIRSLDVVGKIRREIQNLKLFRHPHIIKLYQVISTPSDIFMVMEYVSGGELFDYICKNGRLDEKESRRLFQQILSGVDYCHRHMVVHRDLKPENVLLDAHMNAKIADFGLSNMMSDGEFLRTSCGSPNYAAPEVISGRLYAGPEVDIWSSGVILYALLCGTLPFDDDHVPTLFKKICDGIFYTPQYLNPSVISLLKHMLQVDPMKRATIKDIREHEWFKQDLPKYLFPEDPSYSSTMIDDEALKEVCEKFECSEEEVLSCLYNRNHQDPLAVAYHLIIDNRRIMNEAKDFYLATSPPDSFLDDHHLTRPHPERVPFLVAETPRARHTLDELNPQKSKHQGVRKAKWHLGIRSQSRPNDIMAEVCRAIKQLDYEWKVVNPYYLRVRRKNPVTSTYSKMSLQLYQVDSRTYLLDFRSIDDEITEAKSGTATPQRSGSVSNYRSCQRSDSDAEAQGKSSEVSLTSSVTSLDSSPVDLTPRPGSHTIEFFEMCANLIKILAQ
The target of test [5] is T1, 5'-AMP-activated protein kinase catalytic subunit alpha-1. As to the kind of experiment: Activation of recombinant AMPK alpha1 (1 to 394) (unknown origin) after 2 hrs by scintillation proximity assay.
Target sequence in this assay (Q13131 whole entry): as the sequence (Q13131 whole entry, looked up) above
Test [6] addresses 5'-AMP-activated protein kinase catalytic subunit alpha-2 (Homo sapiens, UniProt P54646). Nature of the test: Activation of human AMPK alpha2 (1 to 398) expressed in African green monkey COS7 cells. The test is classed as cell-based, COS-7.
In test [7] the target is T1, 5'-AMP-activated protein kinase catalytic subunit alpha-1. Nature of the test: Activation of human AMPK alpha1 (1 to 394) expressed in African green monkey COS7 cells. The test is classed as cell-based, COS-7.
Target sequence in this assay (Q13131 whole entry): as the sequence (Q13131 whole entry, looked up) above
For test [8], the system named is L6. Nature of the test: Induction of AMPK phosphorylation in rat L6 cells by Western blotting analysis. Type of test: cell-based. In general terms: In western blotting, separated proteins are transferred to a membrane and probed.
Test [9] has as its system L6. Nature of the test: Induction of AMPK-mediated ACC phosphorylation in rat L6 cells by Western blotting analysis. The test is classed as cell-based.

Chain of AMPK alpha2/beta1/gamma1 (Homo sapiens) (P54619 whole entry partner): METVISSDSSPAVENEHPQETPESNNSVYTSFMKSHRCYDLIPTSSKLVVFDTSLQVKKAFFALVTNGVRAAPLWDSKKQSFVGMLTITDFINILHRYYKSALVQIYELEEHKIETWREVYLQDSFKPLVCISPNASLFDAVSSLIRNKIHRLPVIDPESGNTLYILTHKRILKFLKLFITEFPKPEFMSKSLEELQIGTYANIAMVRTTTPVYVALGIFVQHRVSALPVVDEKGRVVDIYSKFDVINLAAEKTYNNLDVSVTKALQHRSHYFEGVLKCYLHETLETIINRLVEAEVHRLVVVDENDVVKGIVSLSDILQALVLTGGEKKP
Chain of AMPK alpha2/beta1/gamma1 (Homo sapiens) (P54646 whole entry): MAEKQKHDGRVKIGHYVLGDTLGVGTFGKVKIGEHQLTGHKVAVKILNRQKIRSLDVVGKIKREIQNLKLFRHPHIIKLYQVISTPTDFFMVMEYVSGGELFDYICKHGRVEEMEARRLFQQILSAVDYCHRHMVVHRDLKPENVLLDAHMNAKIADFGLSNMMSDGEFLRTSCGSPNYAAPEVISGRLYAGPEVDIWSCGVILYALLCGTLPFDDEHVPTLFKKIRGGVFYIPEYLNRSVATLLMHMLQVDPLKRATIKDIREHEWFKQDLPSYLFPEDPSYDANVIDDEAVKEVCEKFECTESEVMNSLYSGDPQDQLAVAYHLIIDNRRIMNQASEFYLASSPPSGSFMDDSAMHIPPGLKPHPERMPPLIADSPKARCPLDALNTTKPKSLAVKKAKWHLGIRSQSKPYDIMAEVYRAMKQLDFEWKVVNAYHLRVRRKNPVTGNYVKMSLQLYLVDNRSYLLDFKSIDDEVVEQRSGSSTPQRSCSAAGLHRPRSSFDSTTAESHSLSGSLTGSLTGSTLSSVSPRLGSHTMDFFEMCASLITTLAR
Chain of AMPK alpha2/beta1/gamma1 (Homo sapiens) (Q9Y478 2-270 partner limits assumed): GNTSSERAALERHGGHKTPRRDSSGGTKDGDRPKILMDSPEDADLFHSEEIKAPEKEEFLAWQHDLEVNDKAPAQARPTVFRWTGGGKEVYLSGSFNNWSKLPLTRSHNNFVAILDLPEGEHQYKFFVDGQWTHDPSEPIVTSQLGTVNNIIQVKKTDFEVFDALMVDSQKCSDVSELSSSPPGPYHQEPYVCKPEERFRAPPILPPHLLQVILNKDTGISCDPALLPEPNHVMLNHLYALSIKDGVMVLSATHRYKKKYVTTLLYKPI
Chain of AMPK alpha2/beta1/gamma1 (P54646 whole entry): as the sequence (P54646 whole entry) above
Chain of AMPK alpha2/beta1/gamma1 (P54619 whole entry): as the sequence (P54619 whole entry partner) above
Chain of AMPK alpha2/beta1/gamma1 (Q9Y478 whole entry): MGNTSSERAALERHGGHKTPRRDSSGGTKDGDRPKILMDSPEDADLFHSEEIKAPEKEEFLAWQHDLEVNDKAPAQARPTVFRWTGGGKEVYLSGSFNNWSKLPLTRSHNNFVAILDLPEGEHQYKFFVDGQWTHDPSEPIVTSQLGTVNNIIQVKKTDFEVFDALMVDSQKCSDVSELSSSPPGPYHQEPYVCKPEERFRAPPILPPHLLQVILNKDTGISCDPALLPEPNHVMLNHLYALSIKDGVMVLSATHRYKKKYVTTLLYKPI
Chain of 5'-AMP-activated protein kinase catalytic subunit alpha-2 (P54646 whole entry): as the sequence (P54646 whole entry) above

For the compound `N#Cc1c(O)c2c(-c3ccc(-c4ccccc4O)cc3)csc2[nH]c1=O`, the EC50 (in general, the concentration at which the effect is half-maximal) in test [1] stood at 800 nM. In addition, the IC50 (as a rule, the concentration that inhibits the measured activity by half) in test [2] came out at 3.2 µM.

For the compound `CN(C)C(=N)NC(=N)N` [METFORMIN], the Activity with Mus musculus was 0.5 mM.

In the case of `CC(C)/C(=C1\C(=O)N(Cc2cccc(C(=O)O)c2)c2ccccc21)c1ccccc1`, the Efficacy in [3] was < 50%. Moreover, the EC50 on AMPK alpha2/beta1/gamma1 was > 10 µM.

In the case of `O=C1N/C(=N/c2ccc(Cl)c(C(=O)O)c2)S/C1=C\c1ccc(-c2ccccc2Cl)o1`, the Activity in [4] was < 50%.

For `Cc1cc(-c2ccc(/C=C3\S/C(=N\c4ccc(Cl)c(C(=O)O)c4)NC3=O)o2)c([N+](=O)[O-])cc1C`, the EC50 in test [5] was 9.6 µM; in test [6], 12 µM; on AMPK alpha2/beta1/gamma1, 0.3 µM; in [7], 9 µM. Further, the Efficacy in test [3] was 40%.

Turning to `CC(C)/C(=C1\C(=O)N(Cc2cccc(C(=O)O)c2)c2ccccc21)c1ccc(Cl)cc1`, the Efficacy in [3] turned out to be 227%. In addition, on AMPK alpha2/beta1/gamma1, the EC50 is 9.9 µM.

Take `O=C(O)c1cccc(CN2C(=O)/C(=C(\c3ccccc3)c3ccc(F)c(Cl)c3)c3ccccc32)c1`: in [3], the Efficacy was determined as 105%. For the same compound, the concentration giving a half-maximal response (EC50) at AMPK alpha2/beta1/gamma1 is 5.9 µM.

Turning to `COC(=O)c1cc(/N=C2/NC(=O)/C(=C/c3ccc(-c4cc(C)c(C)cc4[N+](=O)[O-])o3)S2)ccc1Cl`, the Activity in [4] was < 50%.

As to `O=C1N/C(=N/c2ccc(Cl)c(C(=O)O)c2)S/C1=C\c1ccc(-c2cccc([N+](=O)[O-])c2)o1`, the Activity in test [4] turned out to be 176%.

In the case of `O=C(O)c1cccc(CN2C(=O)/C(=C/c3ccc(-c4ccc(F)c(Cl)c4)o3)c3ccccc32)c1`, the Activity result in the test on L6 [8] and in the test with L6 [9] was “Dose-dependent effect” throughout. Also, the Efficacy in [3] was determined as 122%. In addition, the 50% effective concentration (EC50) at AMPK alpha2/beta1/gamma1 was determined as 4.8 µM.

On to `Cc1cc(-c2ccc(/C=C3\S/C(=N\c4ccc(F)cc4)NC3=O)o2)c([N+](=O)[O-])cc1C`, for which the Activity in [4] is < 50%.

As to `O=C(O)c1cccc(CN2C(=O)/C(=C(\c3ccccc3)c3cccnc3)c3ccccc32)c1`, in [3], the Efficacy is 96%. The EC50 on AMPK alpha2/beta1/gamma1 was determined as 3.2 µM.

Take `O=C1N/C(=N/c2ccc(Cl)c(C(=O)O)c2)S/C1=C\c1ccc(-c2ccccc2[N+](=O)[O-])o1`: the Activity in [4] is < 50%.

`O=C1/C(=C(\c2ccccc2)c2ccc(Cl)cc2)c2ccccc2N1Cc1ccccc1`: the Efficacy in [3] turned out to be 70%. The half-maximal effective concentration (EC50) on AMPK alpha2/beta1/gamma1 amounted to 1 µM.

`O=C(O)c1cccc(CN2C(=O)/C(=C(/c3ccc(Cl)cc3)C3CCCCC3)c3ccccc32)c1`: the Efficacy in [3] was 103%. Moreover, at AMPK alpha2/beta1/gamma1, the EC50 was determined as 4.6 µM.

For the compound `Cc1cc(-c2ccc(/C=C3\SC(=S)N(c4cccc(C(=O)O)c4)C3=O)o2)c([N+](=O)[O-])cc1C`, the Activity in test [4] was < 50%.

Turning to `CC(C)NC(=O)c1cccc(CN2C(=O)/C(=C(\c3ccccc3)c3ccc(Cl)cc3)c3ccccc32)c1`, the Efficacy in test [3] was found to be 151%. The EC50 on AMPK alpha2/beta1/gamma1 came to 4.5 µM.

`O=C(O)c1cccc(CN2C(=O)/C(=C(\c3ccccc3)c3ccccc3OC(F)(F)F)c3ccccc32)c1`: in [3], the Efficacy came to 99%. Also, on AMPK alpha2/beta1/gamma1, the EC50 is 7.4 µM.

For the compound `O=C(O)c1cccc(CN2C(=O)/C(=C/c3ccc(-c4cccc([N+](=O)[O-])c4)o3)c3ccccc32)c1`, the EC50 stood at 2.1 µM in test [5] and 3.2 µM at AMPK alpha2/beta1/gamma1. Also, the values for the Activity (in test [4]; with L6 [8]; with L6 [9]) were 341%, “Dose-dependent effect” and “Dose-dependent effect”, respectively. Also, the Efficacy in test [3] was determined as 152%.

For the compound `Cc1cc(-c2ccc(/C=C3\S/C(=N\c4ccccc4C(=O)O)NC3=O)o2)c([N+](=O)[O-])cc1C`, the Activity in [4] is 55%.

As for `O=C(O)c1ccc(CN2C(=O)/C(=C(\c3ccccc3)c3ccc(Cl)cc3)c3ccccc32)nc1`, the Efficacy in [3] is 75%. Besides, on AMPK alpha2/beta1/gamma1, the EC50 came out at 9.2 µM.

With `Cc1cc(-c2ccc(/C=C3\S/C(=N\c4cccc(C(=O)O)c4)NC3=O)o2)c([N+](=O)[O-])cc1C`, in test [4], the Activity was found to be 106%.

Take `O=C(O)c1cccc(CN2C(=O)/C(=C(\c3ccccc3)c3ccccc3Cl)c3ccccc32)c1`: the Efficacy in test [3] came out at 101%. For the same compound, the EC50 at AMPK alpha2/beta1/gamma1 stood at 1.8 µM.

As to `CC(C)c1ccc(/C(=C2/C(=O)N(Cc3cccc(C(=O)O)c3)c3ccccc32)c2ccccc2)cc1`, in test [3], the Efficacy was 97%. Further, at AMPK alpha2/beta1/gamma1, the EC50 was 4 µM.
